Assay results published in the RNAGym collection of RNA variant scans (doi:10.1126/science.aae0568).
Fewer inactive variants are shown than the library holds.

B1: tRNA (parent)
chain: GUUCCGUUGGCGUAAUGGUAACGCGUCUCCCUCCUAAGGAGAAGACUGCGGGUUCGAGUCCCGUACGGAACG

Variants of: B1
Assay: yeast fitness relative to wild type (ratio to wild type); higher = fitter; tRNA-Arg(CCU), competitive growth, 37 C, YPD
How it was run: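 Variants of the tRNA-Arg(CCU) gene were chemically synthesised with a 3% per-site mutation rate across 69 sites and placed at the native genomic locus in Saccharomyces cerevisiae. Six parallel replicates of the pooled strains were competed in YPD at 37°C for 24 hours, and gene amplicons from the start and end populations were read by 100-nucleotide paired-end sequencing. Darwinian fitness relative to wild type was derived from changes in genotype frequencies. Genotypes required ≥ 100 starting reads, and estimates < 0.5 were set to 0.5.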

Variant	yeast fitness
U16A C30U A40C G48C G67C	≤ 0.5
U16A C30U A40C G68A	0.594
U16A C30U A42U	0.618
U16A C30U G56C	≤ 0.5
U16A C31A	0.645
U16A C31A A65C	≤ 0.5
U16A C31A A69C	0.633
U16A C31A C33A U35C U47A	≤ 0.5
U16A C31A C33G G38A	≤ 0.5
U16A C31A C34G	≤ 0.5
U16A C31G A69U	0.601
U16A C31U	0.979
U16A C33A U53A G63A	≤ 0.5
U16A C33G	0.612
U16A C33G A36U	0.57
U16A C33G C66G	≤ 0.5
U16A C33G G58A G68C	≤ 0.5
U16A C33U A36G G38C	≤ 0.5
U16A C33U G38C	0.625
U16A C34A A40U G44A G63A	≤ 0.5
U16A C34A C60A	0.574
U16A C34G	0.683
U16A C34U A36G A40C G44C	≤ 0.5
U16A C34U A57G C60A	≤ 0.5

Variant	yeast fitness
U16A C34U G38A A42U	≤ 0.5
U16A C34U U47C A57U	≤ 0.5
U16A C46A	0.92
U16A C46A A69U	0.715
U16A C46U	1.04
U16A C46U C55A	≤ 0.5
U16A C46U G68C	0.651
U16A C49G	0.769
U16A C49G A69U	≤ 0.5
U16A C55A A70U	0.542
U16A C55A C61A	≤ 0.5
U16A C55A G68A	≤ 0.5
U16A C55G	0.54
U16A C55U C61G A65G	≤ 0.5
U16A C60A	0.668
U16A C60U U64C A65C	≤ 0.5
U16A C61G	0.631
U16A C61G A65G	≤ 0.5
U16A C61G C66G	≤ 0.5
U16A C61U	1.02
U16A C62G	0.867
U16A C66A	0.653
U16A G17A A57G C66U	≤ 0.5
U16A G17A C22G	0.578

Variant	yeast fitness
U16A G17A C22G C49U C61U G68C	≤ 0.5
U16A G17A C33A G38C A43G U53C	≤ 0.5
U16A G17C C61G A70C	≤ 0.5
U16A G17U G18C G48C	0.764
U16A G18A	0.846
U16A G18A C31G	0.527
U16A G18A C31U A69C	≤ 0.5
U16A G18A C31U C66U	≤ 0.5
U16A G18C A20G C22U A65C	≤ 0.5
U16A G18C A20G C22U G58C C61A	≤ 0.5
U16A G18C A36G G48C	≤ 0.5
U16A G18C G39A G52A	≤ 0.5
U16A G18C G50A A57C	≤ 0.5
U16A G18C U35A C55G A69G	0.64
U16A G18U A37C C60A A70G	≤ 0.5
U16A G18U C29G C30G C46G	≤ 0.5
U16A G23A C29U C34G	0.734
U16A G23A C29U C34G G58A	≤ 0.5
U16A G23C	0.699
U16A G23C C29G G50A A65G	0.751
U16A G23C C29U C31G A57C	≤ 0.5
U16A G23C C29U C31G U47A	≤ 0.5
U16A G23C C29U G58A	≤ 0.5
U16A G23C U26A C29U A42U G48A	0.557

Variant	yeast fitness
U16A G23C U32C C33U	≤ 0.5
U16A G25A U28A	≤ 0.5
U16A G25A U32C	0.889
U16A G25C	0.974
U16A G25C C46G	1.07
U16A G38A A65G C66G	≤ 0.5
U16A G38C	0.749
U16A G39A A42G C55A C62A C66U	0.528
U16A G39A A42G C55A C62U	≤ 0.5
U16A G39A C46G	0.695
U16A G39A C60G A70G	≤ 0.5
U16A G41C	0.668
U16A G48A C61U	0.706
U16A G48C C66U	0.705
U16A G50A	0.899
U16A G50C U54G A69C	≤ 0.5
U16A G52A	0.827
U16A G52A A70C	≤ 0.5
U16A G56A A69C	0.753
U16A G58A	0.859
U16A G58C C61A	≤ 0.5
U16A G63A G67C	≤ 0.5
U16A G63C	0.676
U16A G63C A65G	≤ 0.5

Variant	yeast fitness
U16A G67C	0.769
U16A G68A	1.08
U16A G68A A70C	0.606
U16A G68U	0.837
U16A U19A A43C G56A	≤ 0.5
U16A U19A A45G	0.652
U16A U19A C46U	1
U16A U19A C46U U64C	0.74
U16A U19C C33G A43G U54A	≤ 0.5
U16A U19C C46A A57G C61A A70C	0.656
U16A U19C G56A	0.68
U16A U19G C33U A40C G41A A43C C60U C61G	≤ 0.5
U16A U26A	0.974
U16A U26C A70U	0.558
U16A U26C C30A	≤ 0.5
U16A U26C C31A C33A U35C U47A	≤ 0.5
U16A U28A	0.636
U16A U28A A45U C49A C66U	≤ 0.5
U16A U28A C46G C49A A69U	≤ 0.5
U16A U28A C49A	≤ 0.5
U16A U28A C49G	≤ 0.5
U16A U28A C60G C61A G63A	≤ 0.5
U16A U28A C62U	≤ 0.5
U16A U28A U64C	0.568

Variant	yeast fitness
U16A U28C A69C	0.758
U16A U28C C33G A36U	≤ 0.5
U16A U28C G38C G39A	≤ 0.5
U16A U28C G38C G39A A70G	≤ 0.5
U16A U28G C66U	≤ 0.5
U16A U28G G67A	0.752
U16A U28G U47G U54A	0.56
U16A U32A A40C G63C U64A C66G	≤ 0.5
U16A U32C A37U C49G	0.516
U16A U32G	0.684
U16A U35C A45G G56C G63C	≤ 0.5
U16A U35C C61G A65G	≤ 0.5
U16A U47A	0.825
U16A U47C A65U	0.727
U16A U47C A69U	0.91
U16A U47C C66U	0.893
U16A U47C G63A	0.869
U16A U47G G48C	0.536
U16A U53G C62G	≤ 0.5
U16A U54C C55G	≤ 0.5
U16A U59A C62U	≤ 0.5
U16A U64C	0.929
U16A U64C C66U	0.68
U16C	1.01

Variant	yeast fitness
U16C A20C	0.995
U16C A20C A21U C27G A42U	≤ 0.5
U16C A20C C27U	0.662
U16C A20G	0.976
U16C A20G C29U C62U	≤ 0.5
U16C A20G G52A	≤ 0.5
U16C A20G U32C	0.684
U16C A20U	0.889
U16C A20U G25C	≤ 0.5
U16C A20U G25C C60A	≤ 0.5
U16C A21C A37G U54C C55A	≤ 0.5
U16C A21C C31A A37G C55A	≤ 0.5
U16C A21C C49A A57G G58A C66U G68A	≤ 0.5
U16C A21C G41A	≤ 0.5
U16C A21C G41A G56A	≤ 0.5
U16C A21C G41C A43C C66G A70U	≤ 0.5
U16C A21G A40C A42U C46U C49U G51A A70G	≤ 0.5
U16C A21G A40G A57C	≤ 0.5
U16C A21G A70C	0.725
U16C A21U A43U C61A	≤ 0.5
U16C A21U C29A U35A A43U C62U G68C	≤ 0.5
U16C A21U C62U	≤ 0.5
U16C A36C A37U	≤ 0.5
